Assay results taken from paper PMC4191588 (Journal of Medicinal Chemistry, 2014).
Blank lines part the entries; values can stand above or below the compound they belong to.

Tests used:
Ub-PCNA in H1299 cells = assay: Western blot of monoubiquitinated PCNA; format: cell-based, human; conditions: 4 hr; for change in Ub-PCNA (in words): H1299 cells, 1, 5, and 25 µM; for lowest concentration at which an increase in Ub-PCNA was observed: H1299 cells
H1299 cells = assay: Colony formation assay in H1299 cells; format: cell-based, human; conditions: for effect on cell survival (in words) / reduction of colony formation: H1299 cells, 5 μM, 7 days; for reduction of colony formation: relative to DMSO
small panel of DUBs = conditions: cited from earlier work
451 kinases = conditions: cited from earlier work
USP1/UAF1 = USP1/UAF1 (Homo sapiens, UniProt O94782); assay: USP1/UAF1 quantitative high-throughput screening; format: biochemical
Ca^2+ channel = assay: CEREP LeadProfilingScreen2 radioligand binding; conditions: 10 μM, duplicate
Summary of the method: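 Test compound run at 10 μM in a commercial lead-profiling panel of 80 GPCRs, ion channels and transporters.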

Caco-2 = Caco-2 permeability; format: in vitro ADME
[1] = Aqueous chemical stability; format: physicochemical; conditions: aqueous solution at room temperature
Mouse plasma stability = format: in vitro ADME
[2] = Preliminary in vivo PK studies

Sequence of USP1/UAF1 (O94782 whole entry): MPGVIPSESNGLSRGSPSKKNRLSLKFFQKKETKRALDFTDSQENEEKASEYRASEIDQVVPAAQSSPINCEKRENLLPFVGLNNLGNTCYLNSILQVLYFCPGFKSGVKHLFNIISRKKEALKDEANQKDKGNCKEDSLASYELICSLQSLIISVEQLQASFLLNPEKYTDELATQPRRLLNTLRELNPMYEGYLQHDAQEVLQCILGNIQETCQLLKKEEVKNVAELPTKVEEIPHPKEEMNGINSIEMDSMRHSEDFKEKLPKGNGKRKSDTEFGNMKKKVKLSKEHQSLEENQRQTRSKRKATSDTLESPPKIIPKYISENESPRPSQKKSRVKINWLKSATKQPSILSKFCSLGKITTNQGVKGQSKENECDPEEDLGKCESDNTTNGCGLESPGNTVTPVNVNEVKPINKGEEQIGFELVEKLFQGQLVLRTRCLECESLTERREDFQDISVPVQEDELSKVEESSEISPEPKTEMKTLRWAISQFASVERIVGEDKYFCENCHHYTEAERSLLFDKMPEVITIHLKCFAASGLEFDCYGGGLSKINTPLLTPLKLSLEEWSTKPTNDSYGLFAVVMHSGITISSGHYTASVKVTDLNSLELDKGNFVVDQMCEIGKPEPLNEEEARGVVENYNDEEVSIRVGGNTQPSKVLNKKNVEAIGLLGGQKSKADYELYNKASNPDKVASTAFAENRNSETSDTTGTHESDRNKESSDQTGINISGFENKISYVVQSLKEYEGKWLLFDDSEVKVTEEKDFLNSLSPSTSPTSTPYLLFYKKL
Sequence of USP1/UAF1 (Q8TAF3 whole entry partner): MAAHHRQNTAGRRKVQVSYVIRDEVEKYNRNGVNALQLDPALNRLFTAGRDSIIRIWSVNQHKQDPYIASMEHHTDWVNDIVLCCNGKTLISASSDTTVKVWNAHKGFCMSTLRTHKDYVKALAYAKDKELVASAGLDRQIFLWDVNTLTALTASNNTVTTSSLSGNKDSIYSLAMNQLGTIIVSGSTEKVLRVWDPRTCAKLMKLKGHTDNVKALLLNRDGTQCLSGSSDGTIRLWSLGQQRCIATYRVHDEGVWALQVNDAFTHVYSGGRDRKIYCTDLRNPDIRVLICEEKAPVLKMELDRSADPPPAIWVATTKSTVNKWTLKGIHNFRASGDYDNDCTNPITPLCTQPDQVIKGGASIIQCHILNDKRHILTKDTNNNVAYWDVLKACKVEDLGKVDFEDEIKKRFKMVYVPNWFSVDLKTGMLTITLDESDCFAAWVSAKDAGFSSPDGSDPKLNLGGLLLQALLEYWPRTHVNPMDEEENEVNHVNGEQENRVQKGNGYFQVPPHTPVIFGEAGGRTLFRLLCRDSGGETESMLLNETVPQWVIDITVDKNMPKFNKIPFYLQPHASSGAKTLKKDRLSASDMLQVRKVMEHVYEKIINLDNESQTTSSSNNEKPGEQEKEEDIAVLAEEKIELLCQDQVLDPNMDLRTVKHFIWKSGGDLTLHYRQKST

SMILES: FC(F)(F)c1ccccc1-c1nc(NCc2cccs2)c2ccccc2n1 [Compound 1, N-(Thiophen-2-ylmethyl)-2-(2-(trifluoromethyl)phenyl)quinazolin-4-amine]
- change in Ub-PCNA (in words) (Ub-PCNA in H1299 cells): dose-dependent increase in Ub-PCNA
- effect on cell survival (in words) (H1299 cells): minimal
- activity against a small panel of DUBs (small panel of DUBs): no significant activity
- appreciable inhibition among 451 kinases (451 kinases): only one of 451 kinases

- activity toward USP1/UAF1 (in words) (USP1/UAF1): inactivity
SMILES: FC(F)(F)c1cccc(-c2nc(NCc3ccc(-c4cccnc4)cc3)c3ccccc3n2)c1 [Compound 22]

- activity toward USP1/UAF1 (in words) (USP1/UAF1): inactivity
SMILES: FC(F)(F)c1ccc(-c2nc(NCc3ccc(-c4cccnc4)cc3)c3ccccc3n2)cc1 [Compound 23]

SMILES: CC(C)c1ccccc1-c1nc(NCc2ccc(-c3cccnc3)cc2)c2occc2n1 [Compound 48, 2-(2-Isopropylphenyl)-N-(4-(pyridin-3-yl)benzyl)furo[3,2-d]pyrimidin-4-amine]
- reduction of colony formation (H1299 cells): greater than 70%

SMILES: COc1cnc(-c2ccccc2C(C)C)nc1NCc1ccc(-c2cccnc2)cc1 [Compound 49, 2-(2-Isopropylphenyl)-5-methoxy-N-(4-(pyridin-3-yl)benzyl)pyrimidin-4-amine]
- reduction of colony formation (H1299 cells): greater than 70%

- activity toward USP1/UAF1 (in words) (USP1/UAF1): complete loss of activity
SMILES: Cc1cnc(-c2ccccc2C(C)C)nc1NCC1CCN(C)CC1 [Compound 58]

SMILES: Cc1cnc(-c2ccccc2C(C)C)nc1NCC1CCN(c2cccnc2)CC1 [Compound 64, 2-(2-Isopropylphenyl)-5-methyl-N-((1-(pyridin-3-yl)piperidin-4-yl)methyl)pyrimidin-4-amine]
- change in Ub-PCNA (in words) (Ub-PCNA in H1299 cells): dose-dependent increase in Ub-PCNA
- lowest concentration at which an increase in Ub-PCNA was observed (Ub-PCNA in H1299 cells): 1 µM
- reduction of colony formation (H1299 cells): greater than 70%

SMILES: Cc1cnc(-c2ccccc2C(C)C)nc1NCc1ccc(-n2ccnc2)cc1 [Compound 69, N-(4-(1H-Imidazol-1-yl)benzyl)-2-(2-isopropylphenyl)-5-methylpyrimidin-4-amine]
- reduction of colony formation (H1299 cells): greater than 70%

- inhibition of Ca^2+ channel (Ca^2+ channel): > 50%
- Caco-2 (A→B) Papp (Caco-2): 22.98 10^–6 cm/s
- stability in PBS buffer, assay buffer, pH 2, pH 9 (in words) [1]: stable
- stability in mouse plasma (in words) (Mouse plasma stability): stable
- clearance [2]: > 70 mL/min/kg
SMILES: Cc1cnc(-c2ccccc2C(C)C)nc1NCc1ccc(-n2ccnn2)cc1 [Compound 70, N-(4-(1H-1,2,3-Triazol-1-yl)benzyl)-5-methyl-2-(2-isopropylphenyl)pyrimidin-4-amine]
- change in Ub-PCNA (in words) (Ub-PCNA in H1299 cells): dose-dependent increase in Ub-PCNA
- lowest concentration at which an increase in Ub-PCNA was observed (Ub-PCNA in H1299 cells): 1 µM
- reduction of colony formation (H1299 cells): greater than 70%

- activity toward USP1/UAF1 (in words) (USP1/UAF1): lost all activity
SMILES: Cc1cnc(-c2ccccc2C2COC2)nc1NCc1ccc(-c2cccnc2)cc1 [Compound 72, 5-methyl-2-(2-(oxetan-3-yl)phenyl)-N-(4-(pyridin-3-yl)benzyl)pyrimidin-4-amine]

SMILES: Cc1cnc(-c2ccccc2C2COC2)nc1NCc1ccc(-n2ccnn2)cc1 [Compound 77, N-(4-(1H-1,2,3-Triazol-1-yl)benzyl)-5-methyl-2-(2-(oxetan-3-yl)phenyl)pyrimidin-4-amine]
- activity toward USP1/UAF1 (in words) (USP1/UAF1): lost all activity
- effect on cell survival (in words) (H1299 cells): no effect
- EC50 (H1299 cells; Homo sapiens, NCI-H1299, read-out: EC50 cell survival (colony formation)): > 25 µM
